Rows were chosen to be rich in hits. Some 12% of all compounds tested hit in one or more screens of this group.
PKD1 inh: PKD1 (human) kinase inhibition | Q15139 | PKD1 kinase fluorescence polarization assay | inhibition, % (test concentration not listed) | hit rate 0.056% among 200,000 | AID 797
Wee1 degr inh: inhibitors of human Wee1 degradation | reporter increase, % at 5 µM | HeLa Luc-Wee1K328M stability, luciferase luminescence; 100% = proteasome inhibitor MG132 effect | AID 1321 | hit rate 1.2% among 220,000;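 active means activation above the mean of all tested compounds plus 3 SD, set per screening run, cut at about 8.8% in these data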;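 further: cells exposed to compound for 20 h before luminescence read; 0% = DMSO alone and 100% = MG132 at 30 µM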
CHOP inh: blocks CHOP induction under ER stress; inhibition, % at 10 µM; hit rate 3.8% among 220,000; CHO-K1 CHOP-promoter luciferase, tunicamycin-induced, 15-18 h;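 active means compounds that reduced the stress-induced luciferase reporter signal by more than about 70% of percent inhibition, limit read from the data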;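 further: 0% = tunicamycin plus vehicle and 100% = wells without tunicamycin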
Lmaj promast: inhibitors of Leishmania major promastigote growth. inhibition, % at 10 µM. AID 1063. Leishmania major promastigotes, resazurin fluorescence viability. hit rate 9% among 200,000;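 further: promastigotes grown with compound for 44 hours at 28 °C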
Rad51 HR inh: Rad51 (human) homologous recombination inhibition. hRad51 DNA strand exchange, fluorescence dequenching. inhibition, % at 10 µM. hit rate 0.085% among 200,000. AID 1385;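 active means inhibition above 40% at the single screening dose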;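 further: 0% = DMSO control wells and 100% = blanks with heterologous ssDNA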
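Test system: preformed human Rad51 ssDNA filaments. Compound dosing: single dose, 10 µM final compound. Incubation: filaments 15 min 37 °C, then compound 30 min. Technique: FRET fluorescence dequenching, excitation 485 nm, emission 520 nm. Read-out basis: percent inhibition from fluorescence, normalised to plate control and blank means. Benchmarks: plate controls and plate blanks.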
Arbovirus inh: antivirals against arbovirus infection; arbovirus infection cell-based antiviral screen; inhibition, % at 10 µM; hit rate 0.37% among 200,000; in the data active means inhibition above about 30%
* marks the source's active call; other numbers are inactive results; . = not tested or not shown. Unless noted, no stated cut-off is given here; in the data, active means inhibition above about 50%; inactive means the rest.

SMILES | PKD1 inh | Wee1 degr inh | CHOP inh | Lmaj promast | Rad51 HR inh | Arbovirus inh
CC(=O)C1C(c2ccc(F)cc2)c2c(noc2C)CC1(C)O (stereo unspecified) | . | 4.3 | 8.9 | . | -4.0 | .
COCCCNCCOc1ccccc1-c1ccccc1 | -3.2 | 3.9 | 17.7 | 47.3 | . | -5.6
O=C1NC(Cc2c[nH]c3ccccc23)C(=O)N1CCOc1ccccc1 (stereo unspecified) | -0.6 | -0.8 | 16.9 | 95.7* | 1.8 | 8.0
COCCOC(=O)C(C#N)c1nc2ccccc2nc1N1CCN(Cc2ccccc2)CC1 (stereo unspecified) | 5.6 | 1.7 | 62.5 | 17.2 | 10.8 | 3.1
O=C(N/N=C/c1cc(Cl)ccc1O)c1ccncc1 | . | -1.8 | 72.5* | . | -44.0 | .
CN(C)c1nnnn1-c1cccc(Oc2ncc(C(F)(F)F)cc2Cl)c1 | -7.8 | -0.1 | 9.6 | 0.5 | 12.2 | 1.8
O=C(CNS(=O)(=O)c1ccccc1)NCC(=O)OCc1ccc(Cl)cc1 | . | -2.5 | 16.5 | . | 16.4 | .
O=C(NCCCn1ccnc1)C(=O)c1c[nH]c2ccccc12 | 0.1 | -2.4 | 6.2 | -5.0 | 14.6 | 4.6
CCc1nnc(NC(=O)c2cc3ccccc3oc2=O)s1 | -7.3 | -4.2 | 9.1 | 5.1 | 0.9 | 64.5*
Cc1ccc(NC(=O)[C@@H]2CCCN2S(=O)(=O)c2ccccc2C(F)(F)F)cc1S(=O)(=O)N1CCOCC1 | -10.7 | 0.4 | 30.3 | 97.9* | 5.3 | -10.4
CCCCNc1ccc(C(=O)O)cc1 | . | 2.9 | 3.7 | . | . | .
COc1ccc(-n2cc(C(=O)O)c(=O)cc2C)cc1 | -0.4 | 0.9 | 14.8 | -5.2 | -3.9 | 1.3
Cc1ccccc1N=C(NO)c1nonc1N | -1.5 | -3.6 | 12.4 | -4.7 | 0.6 | -3.6
COc1cccc2c1C(=O)c1c(O)c3c(c(O)c1C2=O)C[C@@](O)(C(C)=O)C[C@@H]3O[C@H]1C[C@H](N)[C@H](O)[C@H](C)O1 | 34.8 | -4.4 | . | 100.3* | . | -44.6
COc1ccc(/C=C2/SC(=O)N(CCNC(=O)C3CCCN3C(=O)c3cccs3)C2=O)cc1 (stereo unspecified) | -20.9 | -0.9 | 36.9 | 76.0* | 6.5 | -1.1
Cc1[nH]n(C2=NCCS2)c(=O)c1N=Nc1cccc(C(F)(F)F)c1 | 8.1 | -0.9 | -32.1 | 99.2* | 25.0 | -10.9
COc1cc(NS(=O)(=O)c2ccc(N)cc2)nc(OC)n1 | -6.8 | -3.5 | 8.9 | -6.7 | -10.2 | 2.9
COc1ccc(NS(=O)(=O)c2ccc(NC(=O)c3ccc(CN4CCOCC4)cc3)cc2)cc1 | 2.2 | -1.7 | 29.5 | 12.6 | . | 8.7
Cc1ccc(NC(=O)NNC(=O)C2CCN(Cc3ccc(F)cc3Cl)CC2)cc1 | 5.5 | -3.3 | 42.4 | -11.9 | 1.1 | 6.0
C/C(=N\NC(=O)c1c(Cl)c(C)nn1C)c1ccc(NC(=O)c2ccncc2)cc1 | 9.8 | 0.2 | -14.4 | 1.4 | 5.6 | 40.6*
CC(C)(C)NCc1ccccc1OCc1cccs1 | -1.4 | -3.7 | 4.9 | 82.0* | -2.3 | 2.0
CCCCn1c(NC(C)CC)nc2c1c(=O)[nH]c(=O)n2C (stereo unspecified) | -6.9 | 1.5 | -13.1 | -0.1 | 7.1 | -0.1
NC(=S)N=Nc1c(O)n(Cc2ccc(F)cc2)c2ccccc12 | -0.3 | -1.4 | 16.9 | -4.0 | -4.2 | -3.3
O=C(Nc1ccc2nc(-c3ccccn3)[nH]c2c1)C1CCCCC1 | -6.8 | 0.6 | 35.7 | 100.5* | 3.9 | -25.4
NNc1nc(-c2ccccc2Cl)nc2sc3c(c12)CCCC3 | 3.1 | -4.8 | 35.6 | 30.7 | -1.4 | -12.1
SMILES | PKD1 inh | Wee1 degr inh | CHOP inh | Lmaj promast | Rad51 HR inh | Arbovirus inh
CCOc1cccc(OCCNC2CCCC2)c1 | -4.7 | -1.7 | 26.0 | 80.0* | 12.5 | -7.6
Cc1nn(-c2cccc(Cl)c2)c(Cl)c1/C=N/NC(=O)c1cccnc1 | 4.0 | 1.6 | -23.9 | 71.1* | 5.9 | 10.5
COc1cccc2cc(S(=O)(=O)c3ccccc3)c(=Nc3ccc4c(c3)OCCO4)oc12 | -6.9 | 2.9 | 24.7 | 91.8* | -0.5 | -1.4
Cc1cc(C)cc(NC(=S)NCCSc2ccc(Cl)cc2)c1 | -10.0 | 4.0 | 87.6* | 15.7 | 11.8 | -31.4
Cc1cc(OCC(O)CN2CCN(CCO)CC2)ccc1C(C)C (stereo unspecified) | -13.9 | -3.1 | -6.2 | 89.3* | -0.1 | -11.7
COc1cccc(/C=C/c2ccncc2)c1OC | -8.1 | 0.4 | 25.3 | 85.8* | . | 3.1
Cc1oc(-c2ccc(Cl)cc2)nc1CS(=O)CC(=O)NCCCN(C)C1CCCCC1 (stereo unspecified) | -6.0 | 0.1 | 22.2 | 100.3* | 0.4 | -18.6
CN(C)c1ccc(C2CC(=O)C=C(Nc3ccccc3N)C2)cc1 (stereo unspecified) | . | 6.0 | -12.9 | . | -13.3 | .
CCN(CC)S(=O)(=O)c1cc(C(=O)OCC(=O)Nc2ccc(-c3nc4ccc(C)cc4s3)cc2)ccc1F | -4.1 | -1.3 | 36.2 | -6.8 | . | -7.7
CCOc1ccc(OCC)c(NS(=O)(=O)c2cccc3nsnc23)c1 | -4.7 | -1.2 | 83.2* | 4.6 | 2.3 | 0.7
COc1cc(NC(=O)c2cccs2)c(C(=O)OCC(=O)c2cc(C)n(-c3ccc(F)cc3)c2C)cc1OC | -11.5 | 3.0 | 47.6 | 90.4* | -1.1 | 0.1
CC(C)N1CCc2c(sc(NC(=O)CCc3ccccc3)c2C(N)=O)C1 | -6.0 | 5.1 | 12.9 | 0.4 | -14.5 | 13.9
CC1=NN(c2nc(-c3ccc(F)cc3)cs2)C(=O)C1 | -4.0 | 2.9 | -0.2 | -8.4 | 4.0 | 8.5
OCCN1CCN(Cc2cccc(Oc3ccc(Cl)cc3)c2)CC1 | 0.3 | -3.6 | 2.2 | 98.6* | 2.9 | -6.8
COc1ccccc1-n1c(-c2ccc(NS(C)(=O)=O)cc2)n[nH]c1=S | -2.1 | -0.5 | 93.3* | -6.0 | . | 1.6
Nc1nc2n(n1)C(c1cccc(Cl)c1)CC(c1ccc(F)cc1)N2 (stereo unspecified) | 0.5 | -1.8 | -22.2 | 40.4 | 0.0 | 1.2
C/C(CC(=O)Nc1ccc(N(C)C)cc1)=N\NC(=O)Cc1csc(N)n1 | 3.0 | 0.8 | 24.0 | 75.3* | -1.0 | -1.3
Cc1ccc(-n2c(C(C)C)nc3oc4ccccc4c(=O)c3c2=O)cc1 | . | 10.3* | -20.5 | . | -6.7 | .
CCCCn1c(CN2CCN(C)CC2)nc2ccccc21 | 9.8 | -3.5 | -13.8 | 60.6* | -0.5 | 6.9
C/C(CCc1oc2ccc(Cl)cc2c1-c1ccc(C)o1)=N\O | 2.5 | 2.6 | 74.8* | -4.3 | -5.9 | -3.6
COc1cc([N+](=O)[O-])ccc1NC(=O)COC(=O)c1n[nH]c2ccccc12 | -10.9 | 2.1 | 18.1 | 60.3* | 5.1 | 5.5
CN(c1ccccc1)c1ccc(/C=C(\CCC(=O)O)c2nc3ccccc3s2)cc1[N+](=O)[O-] | 2.9 | -1.1 | 99.8* | 44.1 | 4.7 | 37.1*
CCC(C(=O)NC1CCCC1)N(Cc1ccc2c(c1)OCO2)C(=O)c1snc(C(N)=O)c1N (stereo unspecified) | 10.6 | 0.5 | 7.3 | 6.1 | 3.4 | -9.2
O=[N+]([O-])c1ccc(OC(F)F)c(/C=N/n2cnnc2)c1 | . | 0.8 | 18.6 | . | 7.2 | .

High-throughput results as filed in PubChem.
